HEK293 NFkB inh – lowers PMA/ionomycin-induced NF-kB signal in HEK293 cells; HEK-293 NF-kB luciferase reporter, luminescence; inhibition, % at 3 µM; 0.21% of 62,000 active;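 active = inhibition above the mean of all tested compounds plus 3 SD, cut at about 40% in these data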
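System – HEK-293 cells with stable firefly luciferase reporter driven by four HIV NF-kB elements · Doses – one dose, 3 µM · Schedule – 1 h compound pre-incubation, 16 h PMA/ionomycin at 37 °C · Technique – luminescence from luciferase substrate reagent · Measure – percent inhibition normalized per plate to DMSO and reference-inhibitor controls · Replicates – tested once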
D1 mod – D1 dopamine receptor (human) allosteric modulation | HEK293 D1, CRE-luciferase, dopamine EC30 potentiation; actives deviate in either direction | B-score at 10 µM | 5.9% of 58,000 active | P21728;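 active = luminescence count or its row- and column-corrected plate score outside the 99.7% band of the plate's sample wells, on either side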
M1 agonist – agonists of M1 muscarinic receptor. CHO-M1 cells, Fluo-4 calcium fluorescence, agonist mode; hits give high values. B-score at 10 µM. 3% of 64,000 active. AID 626;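 active = fluorescence rise, raw or as B-score row- and column-corrected plate score, outside the 99.7% band of its plate's samples, either direction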
Jurkat viability – reduces viability or proliferation of Jurkat cells. inhibition, % at 4 µM. Jurkat E6.1 viability, ATP luminescence, 48 h. AID 463. 1.2% of 56,000 active;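 active = inhibition above the mean inhibition of all tested compounds plus 3 SD, cut at about 28% in these data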
M1 antagonist – blocks the rat M1 muscarinic receptor response to acetylcholine | P08482 | CHO-M1 cells, Fluo-4 calcium, ACh EC80 antagonist mode; hits give low values | B-score at 10 µM | 3.4% of 64,000 active | AID 628;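 active = calcium fluorescence response, raw or row-and-column corrected B-score, differing from the plate sample mean either way at a set confidence level, mostly lower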
Target sequence (P08482 whole entry, looked up): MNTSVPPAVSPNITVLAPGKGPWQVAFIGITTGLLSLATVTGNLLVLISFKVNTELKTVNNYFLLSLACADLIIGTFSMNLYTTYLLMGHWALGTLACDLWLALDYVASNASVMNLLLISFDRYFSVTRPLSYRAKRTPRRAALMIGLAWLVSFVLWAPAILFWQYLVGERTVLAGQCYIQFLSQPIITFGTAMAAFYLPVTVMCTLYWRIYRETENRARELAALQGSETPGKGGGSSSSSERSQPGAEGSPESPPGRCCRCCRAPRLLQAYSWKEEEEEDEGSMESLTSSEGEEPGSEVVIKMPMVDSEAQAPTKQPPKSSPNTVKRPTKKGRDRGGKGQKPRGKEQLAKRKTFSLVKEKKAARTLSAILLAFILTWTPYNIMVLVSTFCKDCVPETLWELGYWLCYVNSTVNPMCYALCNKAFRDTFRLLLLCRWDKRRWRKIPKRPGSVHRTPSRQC
Htt clearance – mutant huntingtin protein clearance | inhibition, % at 1.5 µM | HeLa Exon1htt(103Q)mCFP, aggregate imaging; zero = plate's median compound well | AID 853 | 0.42% of 47,000 active;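 active = inhibition of aggregate fluorescence above about 70%, also judged a hit by eye on the cell image, limit read from the data, passing the limit was not always enough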;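 note: cells exposed to compound for three days before fixation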
D1 PAM confirm – D1 receptor (human) allosteric modulation, confirmed; shares compounds with D1 mod; luminescence at 10 µM; 88% of 2,200 active; AID 642; HEK293 D1 CRE-luciferase, dopamine EC30 potentiation; hits give high values;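 active = luminescence in either of two replicates above the same-plate mean plus 3 SD of the low-dose dopamine control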
D1 no dopamine – activates D1 CRE-luciferase signal without dopamine present | luminescence at 10 µM | 0.8% of 1,900 active | HEK293 D1 CRE-luciferase, luminescence, no dopamine; hits give high values | shares compounds with D1 mod; in the data active = luminescence above about 3900
Isoprot counter – alters isoproterenol CRE-luciferase response in HEK293 cells | shares compounds with D1 mod | HEK293 D1 CRE-luciferase, isoproterenol EC30 counter-screen; hits give high values | luminescence at 10 µM | 63% of 2,200 active | AID 647;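 active = luminescence in either replicate above plate mean of wells with a partly effective reference agonist dose plus 3 SD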;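 note: isoproterenol raises cAMP through native beta-adrenoceptor Gs so signal bypasses D1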
Numbers stand for hits. A selection: hits, their analogues and other compounds. The true share with any hit is near 9.5%.

How did COCCn1c(-c2ccccc2F)n[nH]c1=S do in these assays?
HEK293 NFkB inh: inactive; D1 mod: inactive; M1 agonist: inactive; Jurkat viability: inactive; M1 antagonist: inactive; Htt clearance: inactive

Results for Cc1ccc(-n2ncc3c(=O)n(CC#N)cnc32)cc1 ?
HEK293 NFkB inh: inactive; D1 mod: inactive; M1 agonist: inactive; Jurkat viability: inactive; M1 antagonist: inactive; Htt clearance: inactive

What do the screens show for `COc1ccc(C(C#N)C2(C)OCCO2)cc1OC` (stereo unspecified)?
HEK293 NFkB inh: inactive; D1 mod: 10; M1 agonist: inactive; Jurkat viability: inactive; M1 antagonist: inactive; Htt clearance: inactive; D1 PAM confirm: 10756; Isoprot counter: 2684

How did COC(=O)c1ccccc1NC(=O)CN1CCC(NC(=O)c2ccccc2C)CC1 do in these assays?
HEK293 NFkB inh: inactive; D1 mod: 4.2; M1 agonist: inactive; Jurkat viability: inactive; M1 antagonist: inactive; Htt clearance: inactive; D1 PAM confirm: 9492; D1 no dopamine: inactive; Isoprot counter: 3456

Results for COCCNC(=O)c1ccccc1NS(=O)(=O)c1ccc(Br)s1 ?
Htt clearance: inactive

How did CCc1cccc2c(C#N)cn(CC(=O)NCCOC)c12 do in these assays?
HEK293 NFkB inh: inactive; D1 mod: 3; M1 agonist: inactive; Jurkat viability: inactive; M1 antagonist: inactive; Htt clearance: inactive; D1 PAM confirm: inactive; D1 no dopamine: inactive; Isoprot counter: inactive

What do the screens show for `Cc1c2c(nc3c(C(=O)NC4CCCC4)cnn13)CCCC2`?
HEK293 NFkB inh: inactive; D1 mod: 5; M1 agonist: inactive; M1 antagonist: inactive; Htt clearance: inactive; D1 PAM confirm: 11564; D1 no dopamine: inactive; Isoprot counter: 3860

What do the screens show for `COc1ccc(-c2cc(C(=O)N3CCOCC3)no2)cc1OC`?
HEK293 NFkB inh: inactive; D1 mod: 6; M1 agonist: inactive; Jurkat viability: inactive; M1 antagonist: inactive; Htt clearance: inactive; D1 PAM confirm: 11468; D1 no dopamine: inactive; Isoprot counter: 3588

Results for O=c1c2ccccc2oc2nc(-c3ccco3)n(Cc3ccccc3)c(=O)c12 ?
HEK293 NFkB inh: inactive; D1 mod: inactive; M1 agonist: inactive; Jurkat viability: inactive; M1 antagonist: inactive; Htt clearance: inactive

Results for CCN(CC)S(=O)(=O)c1cccc(C(=O)OCc2cc(=O)n3nc(C)sc3n2)c1 ?
HEK293 NFkB inh: inactive; D1 mod: inactive; M1 agonist: inactive; Jurkat viability: inactive; M1 antagonist: inactive

How did CCNc1ccc2noc3c2c1C(=O)c1ccccc1-3 do in these assays?
Htt clearance: inactive

How did COc1ccc(CN(C(=O)c2ccco2)c2ccc(C)cc2)cc1OC do in these assays?
HEK293 NFkB inh: inactive; D1 mod: 10; M1 agonist: inactive; Jurkat viability: inactive; M1 antagonist: inactive; Htt clearance: inactive; D1 PAM confirm: 22164; D1 no dopamine: inactive; Isoprot counter: 3716

How did NC(=O)COc1ccc(NC(=O)OCc2ccccc2)cc1 do in these assays?
HEK293 NFkB inh: inactive; D1 mod: 5.6; M1 agonist: inactive; Jurkat viability: inactive; M1 antagonist: inactive; D1 PAM confirm: 10828; D1 no dopamine: inactive; Isoprot counter: inactive

Results for C/C(CCc1oc2ccccc2c1-c1ccc(C)o1)=N/O ?
HEK293 NFkB inh: inactive; D1 mod: 7.2; M1 agonist: inactive; Jurkat viability: inactive; M1 antagonist: inactive; D1 PAM confirm: 9460; D1 no dopamine: inactive; Isoprot counter: inactive

Results for CC(=O)c1cccc(NC(=O)N2CCC(c3nnc(SCC(N)=O)n3C)CC2)c1 ?
HEK293 NFkB inh: inactive; D1 mod: 3.3; M1 agonist: inactive; Jurkat viability: inactive; M1 antagonist: inactive; D1 PAM confirm: inactive; Isoprot counter: inactive

What do the screens show for `CC(C)(C)C1CCc2onc(C(=O)Nc3cccc(O)c3)c2C1` (stereo unspecified)?
Htt clearance: inactive

Results for CC(C)COc1ccc(-c2nnc(-c3ccncc3)o2)cc1 ?
HEK293 NFkB inh: inactive; M1 agonist: inactive; Jurkat viability: inactive; M1 antagonist: inactive; Htt clearance: inactive

What do the screens show for `CCOC(=O)c1[nH]c2ccc(OC)cc2c1NC(=O)c1nonc1C`?
HEK293 NFkB inh: inactive; D1 mod: 8.7; M1 agonist: inactive; Jurkat viability: inactive; M1 antagonist: inactive; D1 PAM confirm: 12456; Isoprot counter: 3508

How did Cc1cc(NC(=O)c2cc(S(=O)(=O)N3CCCCC3)ccc2C)n(-c2ccccn2)n1 do in these assays?
HEK293 NFkB inh: inactive; D1 mod: 21; M1 agonist: inactive; Jurkat viability: inactive; M1 antagonist: inactive; D1 PAM confirm: 16476; D1 no dopamine: inactive; Isoprot counter: 5612

Results for CCCc1cc(=O)[nH]c(NCc2ccc(Cl)cc2)n1 ?
HEK293 NFkB inh: inactive; D1 mod: 2.8; M1 agonist: inactive; Jurkat viability: inactive; M1 antagonist: inactive; Htt clearance: inactive; D1 PAM confirm: 8064; D1 no dopamine: inactive; Isoprot counter: inactive

How did N#Cc1nc(-c2ccccc2F)oc1NC1CCCCC1 do in these assays?
HEK293 NFkB inh: inactive; D1 mod: 9.7; M1 agonist: inactive; Jurkat viability: inactive; M1 antagonist: inactive; Htt clearance: inactive; D1 PAM confirm: 18604; D1 no dopamine: inactive; Isoprot counter: 4284

Results for CC(=O)Nc1cccc(Oc2cc(C#N)c(C#N)cc2N2CCCCCC2)c1 ?
HEK293 NFkB inh: inactive; D1 mod: 9.1; M1 agonist: inactive; Jurkat viability: inactive; M1 antagonist: inactive; D1 PAM confirm: 11784; Isoprot counter: 4332

How did COC(=O)c1cc(C)sc1NC(=O)c1cccnc1 do in these assays?
HEK293 NFkB inh: inactive; D1 mod: 5.4; M1 agonist: inactive; Jurkat viability: inactive; M1 antagonist: inactive; Htt clearance: inactive; D1 PAM confirm: 16836; D1 no dopamine: inactive; Isoprot counter: 3924

How did Cc1cc(C)n(-c2nc3c(c(=O)n(C)c(=O)n3C)n2Cc2cccc(Br)c2)n1 do in these assays?
HEK293 NFkB inh: inactive; D1 mod: inactive; M1 agonist: inactive; Jurkat viability: inactive; M1 antagonist: inactive

How did COc1cc(C(=O)NCc2ccc3c(c2)OCO3)ccc1OCc1c(C)noc1C do in these assays?
HEK293 NFkB inh: inactive; D1 mod: inactive; M1 agonist: inactive; M1 antagonist: inactive

How did Cc1nc2c3ccccc3n(CC#N)c(=O)n2n1 do in these assays?
HEK293 NFkB inh: inactive; D1 mod: 4.7; M1 agonist: inactive; Jurkat viability: inactive; M1 antagonist: inactive; Htt clearance: inactive; D1 PAM confirm: 8580; Isoprot counter: 3036

Results for Cn1c(=O)[nH]c(=O)c2c1nc(N1CCCCC1)n2CCOc1ccccc1 ?
HEK293 NFkB inh: inactive; D1 mod: 14; M1 agonist: inactive; Jurkat viability: inactive; M1 antagonist: inactive; Htt clearance: inactive; D1 PAM confirm: 22140; D1 no dopamine: inactive; Isoprot counter: 7868
